MEKK2 mut-MEK5 = MEK5 binding signal on mutant MEKK2 PB1, primary screen, biochemical, multiplex bead flow cytometry, Alexa488-MEK5; Alexa488-MEK5 binding to MEKK2 mutant; percent response, % at 10 µM; actives 0.35% (n = 290,000); AID 1530, 2009; in the data active means percent response above about 24%, passing the limit was not always enough
Pemphigus Ab inh = inhibitors of pemphigus antibody binding to DSG3, primary screen, biochemical, bead-based, flow cytometry, scFv-GFP | Desmoglein-3 (Homo sapiens), P32926 | DSG3-coupled beads, scFv-anti-DSG3-GFP binding; hits give low values | binding (percent of control), % at 10 µM | actives 0.48% (n = 310,000) | AID 588358, 2011;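 active means binding more than 3 SD below its plate's average and above zero; inconclusive means below that plate limit but binding exactly zero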;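 further: hits lower antibody fragment binding to DSG3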
UBC13 polyUb = UBC13 polyubiquitin chain formation inhibitors, primary screen, biochemical, TR-FRET, uHTS | actives 0.47% (n = 330,000) | inhibition, % at 20 µM | Ubiquitin-conjugating enzyme E2 N (Homo sapiens), P61088 | AID 485273, 2010; in the data active means inhibition above about 45%, passing the limit was not always enough; inconclusive means no clear call, values can overlap the other calls
Apaf-1 inh = inhibitors of human Apaf-1 apoptosome, primary screen, biochemical, DEVD-Rh110 fluorescence, uHTS; actives 0.71% (n = 330,000); inhibition, % at 20 µM; reconstituted apoptosome caspase-3 activity; AID 489030, 2010; Apoptotic protease-activating factor 1 (Homo sapiens), O14727; active means inhibition of at least 40% at 20 µM;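 further: plate controls were DMSO wells for no effect and DEVD-CHO caspase inhibitor wells for full effect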
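Material: reconstituted apoptosome with Apaf-1, cytochrome c, caspase-9, procaspase-3, dATP / Buffer or medium: pH 7.5 Hepes buffer with CHAPS, BSA, DTT / Also added: cytochrome c with DEVD-Rh110 / Schedule: compound with Apaf-1, dATP, procaspase-3 30 min, then 50 min reaction, room temperature / Technique: rhodamine 110 fluorescence at Ex 480/Em 540 nm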
MEKK3 PB1 HTS = modulators of MEKK3-MEK5 PB1 binding, primary screen, biochemical, wildtype MEKK3, multiplex bead flow cytometry, Alexa488-MEK5; binding response (% of control), % at 10 µM; bead-based flow cytometry, Alexa488-MEK5 binding to MEKK3; actives lie on both sides; 0 = blocked by unlabeled MEK5, 100 = vehicle; AID 1529, 2009; actives 1.4% (n = 290,000); Mitogen-activated protein kinase kinase kinase 3 (Homo sapiens), Q99759;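 active means binding response more than 3 SD above or below the average of its plate-row segment, actives on both sides; inconclusive means wells at one plate position flagged as instrument error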;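 further: Alexa488 bead fluorescence after subtracting the streptavidin-only scavenger bead signal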
Target sequence (Q99759 whole entry, looked up): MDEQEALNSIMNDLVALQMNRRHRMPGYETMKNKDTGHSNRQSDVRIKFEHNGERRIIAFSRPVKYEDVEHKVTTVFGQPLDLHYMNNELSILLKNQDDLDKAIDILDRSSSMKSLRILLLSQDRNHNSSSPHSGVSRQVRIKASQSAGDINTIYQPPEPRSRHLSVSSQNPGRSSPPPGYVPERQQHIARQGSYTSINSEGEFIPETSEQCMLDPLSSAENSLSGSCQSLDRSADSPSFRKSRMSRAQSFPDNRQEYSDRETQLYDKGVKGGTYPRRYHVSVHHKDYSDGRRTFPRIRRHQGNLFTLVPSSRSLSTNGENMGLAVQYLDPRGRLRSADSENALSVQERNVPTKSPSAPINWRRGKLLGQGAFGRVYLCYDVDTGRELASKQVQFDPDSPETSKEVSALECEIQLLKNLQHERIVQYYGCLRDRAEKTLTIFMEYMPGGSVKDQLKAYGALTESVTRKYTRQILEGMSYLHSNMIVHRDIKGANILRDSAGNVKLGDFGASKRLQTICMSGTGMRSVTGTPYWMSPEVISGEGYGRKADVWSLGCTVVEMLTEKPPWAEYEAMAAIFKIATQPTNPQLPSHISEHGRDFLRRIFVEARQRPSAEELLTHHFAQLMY
MEKK2wt PB1 HTS = modulators of MEK5 binding to wildtype MEKK2, primary screen, biochemical, multiplex bead flow cytometry, Alexa488-MEK5; Mitogen-activated protein kinase kinase kinase 2 (Homo sapiens), Q9Y2U5; Alexa488-MEK5 binding to MEKK2 WT; actives lie on both sides; binding response (% of control), % at 10 µM; actives 1.1% (n = 290,000); AID 1531, 2009; in the data active means binding response below about 67% or above about 130%; inconclusive means no clear call, values can overlap the other calls; inactive means in between
Apaf-1 inh conf2 = Apaf-1 inhibitors, single-dose retest, confirmation, biochemical, fluorescence, DEVD-Rh110, 20 µM; shares compounds with Apaf-1 inh; reconstituted apoptosome, caspase-3 DEVD-Rh110 fluorescence; inhibition, % at 20 µM; actives 25% (n = 1,800);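 active means mean inhibition of at least 40% at 20 µM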;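 further: plate controls were DMSO wells for no effect and DEVD-CHO caspase inhibitor control wells for full effect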
Rh110 quench = Rh110 fluorescence interference by putative Apaf-1 inhibitors, confirmation, artefact control for Apaf-1 inhibitor project, biochemical, 20 µM | shares compounds with Apaf-1 inh | AID 504615, 2011 | quenched caspase reaction | 1,800 tested, under 10 active | activation (fluorescence interference), % at 20 µM;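 active means signal rise of 40% or more at 20 µM, treated as a fluorescence artifact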
Fluor interf inh = fluorescence interference of Apaf-1 inhibitor hits, dose response, artefact control for Apaf-1 inhibitor project | 460 tested, under 10 active | fluorescence interference counterscreen, Apaf-1 assay format | IC50, µM | shares compounds with Apaf-1 inh; call rule not given here
* hit, by the source's call; ? = inconclusive; nt = not tested or not shown. Rows were chosen to be rich in hits. Some 3.2% of all compounds tested hit in one or more screens of this group.

SMILES	MEKK2 mut-MEK5	Pemphigus Ab inh	UBC13 polyUb	Apaf-1 inh	MEKK3 PB1 HTS	MEKK2wt PB1 HTS	Apaf-1 inh conf2	Rh110 quench	others
COCCNC(=O)c1c(N)n(CCC(C)C)c2nc3ccccc3nc12	4.0	101.1	35.5	82.1*	101.0	94.0	29.6	9.4
O=C1C(=O)c2ccccc2-c2ccccc21	3.0	100.1	-160.4	98.7*	104.0	102.0	99.1*	5.1	Fluor interf inh=>100
CCCNC(=O)c1c(N)n(Cc2ccc3c(c2)OCO3)c2nc3ccccc3nc12	-5.0	91.8	7.6	83.4*	95.0	82.0	19.7	-3.7
COCCCNC(=O)c1c(NC(=O)c2ccco2)n(Cc2ccccc2)c2nc3ccccc3nc12	-7.0	99.4	20.5	71.4*	101.0	83.0	-51.4	7.7	Fluor interf inh=>100
COCCCn1c(N)c(C(=O)OCCOC)c2nc3ccccc3nc21	4.0	99.0	-10.0	95.0*	103.0	105.0	16.3	12.2
COc1ccc(N2C(=O)CC(=O)NC2=O)cc1	1.0	101.8	5.5	-0.3	104.0	106.0	nt	nt
O=C1N(c2ccccc2)C(c2cccnc2)N2CCCN12 (centres undefined)	-24.0	102.5	0.7	1.8	76.0	77.0	nt	nt
CCCN1CCc2cccc3c2[C@H]1Cc1ccc(O)c(O)c1-3	6.0	nt	-4.0	52.8*	103.0	114.0	13.1	9.6
Cc1ccc(O)c(C)c1	nt	101.2	4.8	2.5	nt	nt	nt	nt
CCN(CC)c1ccc(N=Cc2c(O)n(-c3cc(OC)ccc3OC)c(=O)[nH]c2=O)cc1	-3.0	110.0	-31.1	48.5*	87.0	92.0	12.9	0.6
c1cncc(C2Nc3cccc4cccc(c34)N2)c1	12.0	117.1	-44.9	42.1*	97.0	114.0	11.4	0.6
COc1ccccc1-n1c(-c2ccccc2)nc2ccccc2c1=O	-1.0	103.6	-1.1	-3.3	101.0	103.0	nt	nt
COc1cc2c(cc1OC)-c1c(OC)c(OC)cc3c1[C@H](C2)N(C)CC3	2.0	102.4	-169.4	94.5*	105.0	102.0	96.3*	7.4	Fluor interf inh=>100
CC(C)CNC(=O)c1c(N)n(Cc2ccco2)c2nc3ccccc3nc12	-5.0	nt	-13.1	45.4*	101.0	92.0	31.9	17.6
COc1ccc(P2(=O)Nc3ccccc3N2)cc1	3.0	104.4	-14.1	48.9*	103.0	102.0	21.1	7.9
COc1ccc(Cn2c(N)c(C(=O)NCc3ccco3)c3nc4ccccc4nc32)cc1OC	nt	96.8	-21.7	66.3*	nt	nt	24.9	10.6
Cc1ccc2c(c1)C1CN(C)CCC1N2C(=O)Nc1cccc(C(F)(F)F)c1 (centres undefined)	15.0	108.2	10.9	17.0	103.0	127.0	nt	nt
Cn1c(=O)c2c(nc(-c3ccc(N(CCCl)CCCl)cc3)n2C)n(C)c1=O	nt	99.2	nt	nt	nt	nt	nt	nt
CCN(CCO)c1ccc(N=Cc2c(O)n(C)c(=S)[nH]c2=O)cc1	0.0	119.8	-252.0	51.2*	105.0	97.0	15.9	-6.6
CN1CCN(Cc2nc3ccccc3c(=O)[nH]2)CC1	8.0	96.0	5.8	-6.2	103.0	102.0	nt	nt
O=S(=O)(O)C(=Cc1ccccc1)c1ccccc1 (tested in a mixture with another compound)	nt	94.0	nt	nt	nt	nt	nt	nt
COC(=O)c1c(N)n(Cc2ccc(OC)cc2)c2nc3ccccc3nc12	7.0	93.2	0.6	33.4	106.0	103.0	nt	nt
CC(C)CNC(=O)c1c(N)n(Cc2ccc3c(c2)OCO3)c2nc3ccccc3nc12	-3.0	nt	15.5	96.3*	102.0	95.0	33.8	-2.4
Cc1ccc(O)c(C(=O)c2cc(C(=O)NCCC(C)C)c(=O)n(CCC(C)C)c2)c1	1.0	108.1	-14.1	25.9	102.0	104.0	nt	nt
CCN(CC)c1ccc(N=Cc2c(O)n(CCc3ccc(OC)c(OC)c3)c(=O)[nH]c2=O)cc1	19.0	150.3	nt	nt	104.0	117.0	nt	nt
SMILES	MEKK2 mut-MEK5	Pemphigus Ab inh	UBC13 polyUb	Apaf-1 inh	MEKK3 PB1 HTS	MEKK2wt PB1 HTS	Apaf-1 inh conf2	Rh110 quench	others
COC(=O)CSC1=NN1c1cc(C)nc(N)n1	-1.0	100.7	4.7	-7.0	92.0	98.0	nt	nt
Cc1ccc2c(c1)Oc1ccccc1N=C2	nt	105.9	nt	nt	nt	nt	nt	nt
Clc1cccc(CNCCc2c[nH]c3ccccc23)c1	19.0	100.7	12.4	1.4	104.0	120.0	nt	nt
O=c1[nH]c(=O)n(C2CCCCC2)c(O)c1C=NCCCn1ccnc1	nt	102.5	-5.3	1.0	nt	nt	nt	nt
CN1C(=O)CCC2(C)C1=CCC1C2CCC2(C)C1CCC2(C)O (centres undefined)	nt	119.2	nt	nt	nt	nt	nt	nt
Cc1cc(C=C2C(=O)NC(=S)NC2=O)c(C)n1C1CCCC1	-3.0	97.8	-52.1	4.1	106.0	99.0	nt	nt
COc1cc(OC)cc(-n2nc(C(=O)N3CCC4(CC3)OCCO4)c3ccccc3c2=O)c1	-1.0	98.3	-11.5	-2.3	95.0	101.0	nt	nt
CCCCCn1c(=O)c(C(=O)Nc2ccccc2C)c(O)c2ccccc21	-1.0	103.3	4.6	-2.1	100.0	100.0	nt	nt
CCCCCn1c(NC(=O)c2ccco2)c(C(=O)OCC)c2nc3ccccc3nc21	-6.0	94.9	-36.2	92.2*	94.0	93.0	49.4*	8.7	Fluor interf inh=>100
COCCNC(=O)c1c(NC(=O)c2ccc(Br)o2)n(Cc2ccccc2)c2nc3ccccc3nc12	-2.0	78.9	-16.0	67.3*	99.0	92.0	24.8	-7.2
COC(=O)C1=C(c2ccc3ccccc3c2)C[C@@H]2CC[C@H]1N2C(=O)N1CCCCC1	nt	106.7	-14.0	18.2	nt	nt	nt	nt
O=c1cc(C2CCNCC2)[nH][nH]1	2.0	93.4	0.3	58.0*	100.0	101.0	8.9	-6.5
O=C1C(=O)c2cccc3cccc1c23	-5.0	124.9	-5.7	7.5	83.0	88.0	nt	nt
CC(C)CCNC(=O)c1c(N)n(Cc2ccc3c(c2)OCO3)c2nc3ccccc3nc12	9.0	88.5	0.3	89.6*	112.0	112.0	34.9	14.5
